We go through one substance from paper PMC11754507 (Ophthalmology Science, 2024).

Data set [1] concerns systemic C3 activation (classical pathway). Particulars: serum concentration threshold for inhibition of systemic C3 activation; cited from earlier work.
The subject of data set [2] is systemic C3 activation (alternative pathway). Conditions: serum concentration threshold for inhibition of systemic C3 activation; cited from earlier work.
Data set [3] is classed as in vivo, human. Conditions: intravitreal. Summed up:
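Serum levels pooled from 4 clinical studies in adults with GA or nAMD, after single intravitreal 4, 10 or 20 mg or 15 mg monthly or every other month. LLOQ 0.10 μg/mL; BLQ samples (>20%) handled by M3 method. Vitreous dose compartment, first-order absorption into one serum compartment, first-order elimination; stepwise covariates (forward α=0.05, backward α=0.001); half-lives are median empirical Bayes estimates.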

Setting [4] is: median empirical Bayes estimated.

pegcetacoplan: the “EC50, classical pathway” value in data set [1] is 5.90 µg/mL. In addition, the “half-maximal effective concentration [EC50], alternative pathway” value in data set [2] was 2.77 µg/mL. For the same substance, in data set [3] (apparent volume of the central serum compartment, 261 patients with GA or nAMD), the “VC/F, Transformed Estimate” value was 1.83 L. Also, the “half-life based on the slowest rate process” value in data set [3] was “approximately 2 weeks”. Besides, in data set [3] (setting [4]), the “absorption half-life (vitreous-to-serum)” value is reported as 13.1 days and the “elimination half-life (serum)” value is 4.51 days. Further, the “KA, Transformed Estimate” value in data set [3] (vitreous-to-serum absorption rate constant, 261 patients with GA or nAMD) was 0.0528 day⁻¹.
